Assay [1] has as its target T1, Gamma-aminobutyric acid receptor subunit alpha-2 (Homo sapiens, UniProt P47869).
T1 sequence (P47869 whole entry): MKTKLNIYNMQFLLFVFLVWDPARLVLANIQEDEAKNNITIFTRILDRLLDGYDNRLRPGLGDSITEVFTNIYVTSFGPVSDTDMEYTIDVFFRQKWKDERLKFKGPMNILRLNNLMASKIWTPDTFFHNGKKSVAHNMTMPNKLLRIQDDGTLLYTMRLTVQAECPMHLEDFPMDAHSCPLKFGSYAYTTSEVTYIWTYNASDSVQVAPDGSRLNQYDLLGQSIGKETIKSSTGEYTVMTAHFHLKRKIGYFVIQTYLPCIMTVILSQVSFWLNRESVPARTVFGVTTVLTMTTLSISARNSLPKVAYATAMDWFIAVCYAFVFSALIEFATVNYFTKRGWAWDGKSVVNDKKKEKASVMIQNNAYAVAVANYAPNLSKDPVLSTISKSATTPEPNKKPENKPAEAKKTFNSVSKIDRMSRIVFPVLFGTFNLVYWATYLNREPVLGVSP
As to the kind of experiment: Effective concentration against gamma-aminobutyric acid (GABA) A receptor, alpha 2. Also on record: species or system Xenopus laevis. Put shortly:
(§1)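 Xenopus laevis oocytes were injected with human cRNA for the α, β and γ subunits needed to express each receptor subtype (α1, α2, α3 or α5). Electrophysiological recording was used to read potentiation, and the effective concentration and maximal percent potentiation were derived from it.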

Assay [2] has as its target GABA-A receptor; anion channel. As to the kind of experiment: Binding affinity was determined by displacement of [3H]flumazenil from rat cortex homogenates. Format: functional. Put shortly: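 Displacement of [3H]flumazenil from rat cortex homogenates. Values are averages (±SD); some analogues were run once as a single set of triplicates. NA means an IC50 was not achieved at the highest dose tested.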

Assay [3] addresses T2, Gamma-aminobutyric acid receptor subunit alpha-1 (Homo sapiens, UniProt P14867).
T2 sequence (P14867 whole entry): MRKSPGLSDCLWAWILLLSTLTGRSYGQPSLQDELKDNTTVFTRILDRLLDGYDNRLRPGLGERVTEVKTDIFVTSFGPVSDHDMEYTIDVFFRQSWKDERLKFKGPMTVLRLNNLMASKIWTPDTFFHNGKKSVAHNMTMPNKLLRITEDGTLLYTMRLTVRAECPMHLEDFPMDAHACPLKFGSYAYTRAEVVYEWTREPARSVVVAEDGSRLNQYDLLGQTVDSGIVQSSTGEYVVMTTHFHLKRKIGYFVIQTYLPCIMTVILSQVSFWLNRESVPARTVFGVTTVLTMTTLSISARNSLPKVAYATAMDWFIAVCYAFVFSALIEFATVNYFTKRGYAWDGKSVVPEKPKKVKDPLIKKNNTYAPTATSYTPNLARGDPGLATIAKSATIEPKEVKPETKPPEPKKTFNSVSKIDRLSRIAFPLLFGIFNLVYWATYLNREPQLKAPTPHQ
Put plainly: Effective concentration against gamma-aminobutyric acid (GABA) A receptor, alpha 1. The arrangement: species or system Xenopus laevis. The method in brief: as §1

Assay [4] concerns the target T3, Gamma-aminobutyric acid receptor subunit alpha-3 (Homo sapiens, UniProt P34903).
T3 sequence (P34903 whole entry): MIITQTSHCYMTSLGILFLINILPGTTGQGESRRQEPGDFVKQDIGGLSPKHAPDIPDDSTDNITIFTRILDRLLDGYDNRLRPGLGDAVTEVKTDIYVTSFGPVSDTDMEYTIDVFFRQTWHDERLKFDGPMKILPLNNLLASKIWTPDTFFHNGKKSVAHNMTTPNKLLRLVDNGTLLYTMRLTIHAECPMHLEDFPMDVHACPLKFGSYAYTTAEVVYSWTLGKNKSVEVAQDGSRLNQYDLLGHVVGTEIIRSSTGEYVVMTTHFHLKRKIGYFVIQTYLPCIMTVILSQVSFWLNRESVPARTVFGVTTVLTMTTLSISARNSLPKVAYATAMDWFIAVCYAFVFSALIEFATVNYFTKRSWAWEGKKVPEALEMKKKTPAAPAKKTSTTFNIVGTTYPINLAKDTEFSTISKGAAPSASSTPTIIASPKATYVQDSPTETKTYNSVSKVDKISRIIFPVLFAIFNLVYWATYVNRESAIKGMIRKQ
As to the kind of experiment: Effective concentration against gamma-aminobutyric acid (GABA) A receptor, alpha 3. Also on record: species or system Xenopus laevis. Put shortly:
as §1

Assay [5] addresses T4, Gamma-aminobutyric acid receptor subunit alpha-2 (Homo sapiens) (UniProt P47869).
T4 sequence (whole entry): T1 sequence (P47869 whole entry)
As to the kind of experiment: Maximum percent potentiation against gamma-aminobutyric acid (GABA) A receptor, alpha 2. The following applies: Xenopus laevis. Put shortly: as §1

In assay [6] the target is T5, Gamma-aminobutyric acid receptor subunit alpha-3 (Homo sapiens) (UniProt P34903).
T5 sequence (whole entry): T3 sequence (P34903 whole entry)
As to the kind of experiment: Maximum percent potentiation against gamma-aminobutyric acid (GABA) A receptor, alpha 3. The following applies: Xenopus laevis. The method in brief: as §1

In assay [7] the target is T6, Gamma-aminobutyric acid receptor subunit alpha-5 (Homo sapiens) (UniProt P31644).
T6 sequence (whole entry): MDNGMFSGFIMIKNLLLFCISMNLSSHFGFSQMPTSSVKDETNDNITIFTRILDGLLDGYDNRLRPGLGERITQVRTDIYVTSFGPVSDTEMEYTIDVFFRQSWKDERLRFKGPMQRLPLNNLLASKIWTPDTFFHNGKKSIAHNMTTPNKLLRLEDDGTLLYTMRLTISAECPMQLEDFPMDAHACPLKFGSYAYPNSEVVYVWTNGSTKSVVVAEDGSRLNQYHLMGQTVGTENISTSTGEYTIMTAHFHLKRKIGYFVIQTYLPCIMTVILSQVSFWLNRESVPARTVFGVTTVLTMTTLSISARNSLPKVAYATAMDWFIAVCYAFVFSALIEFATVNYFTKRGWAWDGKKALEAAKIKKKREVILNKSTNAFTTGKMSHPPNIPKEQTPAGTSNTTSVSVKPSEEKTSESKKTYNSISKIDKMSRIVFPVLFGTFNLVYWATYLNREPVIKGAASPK
As to the kind of experiment: Maximum percent potentiation against gamma-aminobutyric acid (GABA) A receptor, alpha 5. As to conditions: Xenopus laevis. The method in brief: as §1

Assay [8] concerns the target T7, Gamma-aminobutyric acid receptor subunit alpha-1 (Homo sapiens) (UniProt P14867).
T7 sequence (whole entry): T2 sequence (P14867 whole entry)
As to the kind of experiment: Maximum percent potentiation against gamma-aminobutyric acid (GABA) A receptor, alpha 1. The following applies: Xenopus laevis. Put shortly:
as §1

Turning to `O=c1[nH]c2c(c3nc(-c4ccc(F)cc4)cn13)CN(Cc1ccccc1)CC2`, the EC50 came to 245 nM in assay [1] and 136 nM in assay [3]. The same compound returned a Ki in assay [2] of 21 nM.
Take `C[C@@H](c1ccccc1)N1CCc2nc(O)n3cc(-c4ccccc4F)nc3c2C1`: affinity in assay [2] was put at a Ki of 6.5 nM. This counts as single-digit nanomolar.
For `C=CCN1CCc2[nH]c(=O)n3cc(-c4ccccc4F)nc3c2C1`, the EC50 in assay [1] came out at 284 nM; in assay [4], 344 nM; in assay [3], 170 nM. The compound also registered a Ki in assay [2] of 26 nM.
For `CCCC(=O)N1CCc2nc(O)n3cc(-c4ccccc4F)nc3c2C1`, affinity in assay [2] was put at a Ki of 261 nM.
For the compound `O=c1[nH]c2c(c3nc(-c4ccccc4)cn13)CN(Cc1ccccc1)CC2`, the EC50 in assay [1] is 184 nM; in assay [3], 17 nM.
Compound `COc1ccc(-c2cn3c(O)nc4c(c3n2)CN(C)CC4)cc1` returned a Ki in assay [2] of 240 nM.
Still for that read-out and setting: the value for `O=C(c1ccccc1)N1CCc2nc(O)n3cc(-c4ccccc4F)nc3c2C1` was 83 nM.
In the case of `O=C(OCc1ccccc1)N1CCc2nc(O)n3cc(-c4ccccc4F)nc3c2C1`, the Activity was determined as 8% in assay [5], 0% in assay [6], 3% in assay [7] and 5% in assay [8].
In the case of `COc1ccccc1-c1cn2c(O)nc3c(c2n1)CN(Cc1ccccc1)CC3`, in assay [2], the Ki was 797 nM.
The compound `O=C(c1ccccn1)N1CCc2nc(O)n3cc(-c4ccccc4F)nc3c2C1` showed a Ki in assay [2] of 73 nM.
Regarding `CC(=O)N1CCc2nc(O)n3cc(-c4ccccc4F)nc3c2C1`, the Activity in assay [5] was determined as 0%; in assay [6], 11%; in assay [7], 0%; in assay [8], 0%. Moreover, in assay [4], the EC50 was 71 nM. Moreover, in assay [2], the Ki was determined as 41 nM.
In the case of `C=CCN1CCc2nc(O)n3cc(-c4ccccc4F)nc3c2C1`, the Activity in assay [5] was found to be 18%; in assay [6] it was 20%; in assay [7], 0%; in assay [8] it was 5%.
For the compound `CC(c1ccccc1)N1CCc2nc(O)n3cc(-c4ccccc4F)nc3c2C1` (configuration not stated), the Ki in assay [2] is 2.9 nM. This lies in the single-digit nanomolar range.
Same read-out and setting: the value for `COc1ccc(-c2cn3c(O)nc4c(c3n2)CN(C)CC4)c(F)c1` was 45 nM.
As to `O=c1[nH]c2c(c3nc(-c4cccc(F)c4)cn13)CN(Cc1ccccc1)CC2`, the EC50 in assay [1] is 154 nM; in assay [3] it was 120 nM. Besides, in assay [2], the Ki amounted to 11.3 nM.
Turning to `Oc1nc2c(c3nc(-c4cc(F)cc(F)c4)cn13)CN(Cc1ccccc1)CC2`, the Ki in assay [2] worked out at 72 nM. This counts as double-digit nanomolar.
For `CCN1CCc2nc(O)n3cc(-c4ccccc4F)nc3c2C1`, the Activity is 0% in assay [5], 14% in assay [6], 0% in assay [7] and 0% in assay [8]. Further, in assay [4], the EC50 is 935 nM. The compound further came in with a Ki in assay [2] of 56 nM.
Regarding `CCOC(=O)N1CCc2nc(O)n3cc(-c4ccccc4F)nc3c2C1`, the Ki in assay [2] amounted to 64 nM. In other words, the double-digit nanomolar range.
The same measure, in the same setting: the value for `Oc1nc2c(c3nc(-c4cccc(Cl)c4)cn13)CN(Cc1ccccc1)CC2` was 71 nM.
On the same count and under the same terms, the value for `CC(C)N1CCc2nc(O)n3cc(-c4ccccc4F)nc3c2C1` was 51 nM.
With `COc1ccc(-c2cn3c(=O)[nH]c4c(c3n2)CN(Cc2ccccc2)CC4)cc1`, the values for the EC50 in assay [1] and in assay [3] were 143 nM and 28 nM, respectively. In assay [2], this compound gave an inhibition constant (Ki) of 2.6 nM.
`O=C(c1ccncc1)N1CCc2nc(O)n3cc(-c4ccccc4F)nc3c2C1` came in with a Ki in assay [2] of 123 nM.
With `COc1cccc(-c2cn3c(=O)[nH]c4c(c3n2)CN(Cc2ccccc2)CC4)c1`, the EC50 in assay [1] came to 268 nM; in assay [3], 81 nM. Further, the Ki in assay [2] stood at 2.3 nM.
For the compound `Oc1nc2c(c3nc(-c4ccccc4F)cn13)CN(Cc1c[nH]cn1)CC2`, the Activity in assay [5] amounted to 58%; in assay [6], 49%; in assay [7], 44%; in assay [8] it was 40%.
`Oc1nc2c(c3nc(-c4ccccc4F)cn13)CN(CCCc1ccccc1)CC2` gave a Ki in assay [2] of 147 nM.
The same measure, in the same setting: the value for `CCCCOC(=O)N1CCc2nc(O)n3cc(-c4ccccc4F)nc3c2C1` was 230 nM.
On to `CN1CCc2nc(O)n3cc(-c4ccccc4F)nc3c2C1`, for which the Activity in assay [5] and in assay [8] was 0% throughout.
As to `Oc1nc2c(c3nc(-c4cc(F)ccc4F)cn13)CN(Cc1ccccc1)CC2`, the Activity in assay [5] was found to be 82%; in assay [8], 59%. Besides, the values for the EC50 in assay [1] and in assay [3] were 188 nM and 36 nM, respectively.
`CC(c1ccccc1F)N1CCc2nc(O)n3cc(-c4ccccc4F)nc3c2C1` (configuration not stated): in assay [2], affinity was put at a Ki of 1.7 nM.
On the same count and under the same terms, the value for `Oc1nc2c(c3nc(-c4ccccc4F)cn13)CN(CCc1ccccc1)CC2` was 83 nM; that for `CC(c1cccc(F)c1)N1CCc2nc(O)n3cc(-c4ccccc4F)nc3c2C1` (configuration not stated) was 8.3 nM.
As to `O=c1[nH]c2c(c3nc(-c4ccccc4F)cn13)CN(Cc1cccnc1)CC2`, the EC50 in assay [1] is 101 nM; in assay [4] it was 23 nM; in assay [3] it was 56 nM. The same compound gave a Ki in assay [2] of 1.4 nM.
In assay [2], `O=C(Cc1ccccc1)N1CCc2nc(O)n3cc(-c4ccccc4F)nc3c2C1` yielded an inhibition constant (Ki) of 388 nM. This counts as sub-micromolar.
Same read-out and setting: the value for `Oc1nc2c(c3nc(-c4ccc(Cl)cc4)cn13)CN(Cc1ccccc1)CC2` was 121 nM.
As to `COc1cccc(-c2cn3c(O)nc4c(c3n2)CN(Cc2ccccc2)CC4)c1`, the Activity is 115% in assay [5] and 123% in assay [8].
In turn, `COc1ccc(-c2cn3c(O)nc4c(c3n2)CN(Cc2ccccc2)CC4)c(F)c1` registered a Ki in assay [2] of 0.6 nM.
Regarding `Oc1nc2c(c3nc(-c4ccc(F)cc4F)cn13)CN(Cc1ccccc1)CC2`, the Activity in assay [5] came to 184%; in assay [6], 95%; in assay [7], 30%; in assay [8], 63%.
Consider `O=C(c1cccnc1)N1CCc2nc(O)n3cc(-c4ccccc4F)nc3c2C1`, for which, in assay [2], the Ki came to 92 nM.
Take `Oc1nc2c(c3nc(-c4ccccc4F)cn13)CN(Cc1ccccc1)CC2`: the Activity in assay [5] amounted to 76%; in assay [6] it was 120%; in assay [7] it was 31%; in assay [8], 56%.
As to `CC(c1ccc(F)cc1)N1CCc2nc(O)n3cc(-c4ccccc4F)nc3c2C1` (configuration not stated), in assay [2], the Ki worked out at 14.9 nM.
Regarding `Oc1nc2c(c3nc(-c4ccccc4F)cn13)CN(CC1CCCCC1)CC2`, the Activity worked out at 71% in assay [5], 115% in assay [6], 101% in assay [7] and 114% in assay [8].
`O=C(c1ccccc1)N1CCc2nc(O)n3cc(-c4ccccc4)nc3c2C1` returned a Ki in assay [2] of 301 nM. That is a sub-micromolar value.
With `Oc1nc2c(c3nc(-c4ccccc4)cn13)CN(Cc1ccccc1)CC2`, the results for the Activity in assay [5] and in assay [8] were 179% and 67%, respectively.
